Assay results as given in ChEMBL document CHEMBL5661964, “Selective in vivo and in vitro effects of a small molecule inhibitor of cyclin-dependent kinase 4” (J Natl Cancer Inst, 2001).
Calls of active or inactive are those of the source. No cut-off for these calls is given here.

What was measured:
HCT-116 [1] = assay: Antitumor activity against human HCT-116 cells xenografted in nude mouse assessed as decrease tumor growth at 75 mg/kg, iv administered once per week measured after 29 days; assay type: functional, organism-based; conditions: time 29.0 day
Method in brief: (§1)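 Female BALB/c nu/nu mice (19–21 g) received 0.1 mL of HCT116 suspension (1 × 10^7 viable cells/mL, Hanks' buffer) s.c. At day 20 (tumours ~100 mm3), they were randomised into groups of eight. Dosing was i.v. via lateral tail vein at 10 mL/kg for 29 days. Blinded caliper volumes (L × W² × π/6) were taken every 2–4 days. Comparison to […] vehicle controls used one-way ANOVA/Dunnett; log-volume slopes gave growth rate.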

HCT-116 [2] = assay: Antitumor activity against human HCT-116 cells xenografted in nude mouse assessed as decrease tumor volume at 75 mg/kg, iv administered once per week measured after 29 days; assay type: functional, organism-based; conditions: time 29.0 day; method in brief: as §1

## O=c1[nH]cc(F)c(=O)[nH]1
HCT-116 [1]
  Activity: Active
HCT-116 [2]
  Activity: Active
